Published values gathered from unrelated publications.
Compare with care: the assays were run in different laboratories.
Read-out: cell growth or viability

Structure (SMILES) | cell line | technique | time | endpoint | result
COc1cccc(Oc2ccccc2NC(=O)CNC(=O)c2cccc3ccccc23)c1 | UO-31 | SRB | 48 h | GI50 | 1820 nM
COc1ccc(-c2ccc(-c3ccc(C(=N)N)nc3)s2)cc1Cl | UO-31 |  |  | GI50 | 1550 nM
Cc1n(Cc2ccc3ccccc3n2)cc[n+]1Cc1ccc2ccccc2c1 | HOP-62 | SRB |  | TGI | 6660 nM
CC(C)(C=O)Cc1cc(C(C)(C)C)c(O)c(C(C)(C)C)c1 | CAL-27 |  | 72 h | IC50 | > 20000 nM
COc1ccc(-c2ccc(-c3ccc(C(=N)N)nc3)s2)cc1 | SN12C |  |  | GI50 | 1830 nM
CN(C)CCOc1ccc(-c2nc(-c3ccncc3)c(-c3ccc4c(c3)CC/C4=N\O)[nH]2)cc1 | 451Lu | ATP luminescence | 72 h | EC50 | 670 nM
Cc1ccc2cncc(N3CCc4c(cc(Cn5ccnc5)cc4-c4cn(C)nc4C(F)(F)F)C3=O)c2c1 | K562 | ATP luminescence | 5 days | GI50 | 4900 nM
COc1cc(-c2ccc(-c3ccc(C(=N)N)nc3)s2)cc(OC)c1OC | UO-31 |  |  | GI50 | 1880 nM
C[C@@H](Oc1cc(-c2cnn(C3CCNCC3)c2)cnc1N)c1c(Cl)ccc(F)c1Cl | M091 | resazurin | 48 h | GI50 | 10 nM
c1ccc(-c2n(Cc3ccc4ccccc4c3)cc[n+]2Cc2ccc3ccccc3c2)cc1 | HOP-62 | SRB |  | TGI | 3230 nM
CC(C)C[C@H](NC(=O)[C@H](Cc1ccccc1)NC(=O)c1cnccn1)B(O)O | OVK18 | ATP luminescence |  | IC50 | 8.8 nM
CCCc1n(Cc2ccc3ccccc3n2)cc[n+]1Cc1ccc2ccccc2c1 | HOP-62 | SRB |  | TGI | 5380 nM
S=C([S][Au-][P+](CCCCCC[P+]([Au-][S]C(=S)n1cccn1)(c1ccccc1)c1ccccc1)(c1ccccc1)c1ccccc1)n1cccn1 | UO-31 |  |  | GI50 | 933 nM
c1ccc2cc(Cn3cc[n+](Cc4ccc5ccccc5c4)c3)ccc2c1 | HOP-92 | SRB |  | TGI | 1390 nM
CC1(C)C(=O)NC2=C1C(=O)C(=O)c1ccccc12 | CAL-27 |  | 72 h | IC50 | 2880 nM
